The source made the active and inactive calls. The calls are words filed in the database; no cut-off is given here.
How the values were obtained:
[1] = Antiproliferative activity against mouse Ba/F3 NPM-ALK cells assessed as luciferase expression after 2 to 3 days; type: functional, cell-based
Method in brief: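 Ba/F3 cells carrying luciferase, either parental (with IL-3) or transformed by NPM-ALK or TEL-kinase fusions, 25,000 per well with serial dilutions or DMSO for 2–3 days. Bright-Glo luminescence taken as proliferation/survival. IC50 from curve fit.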

[2] = molecular target: Signal transducer and activator of transcription 3 (Homo sapiens) (UniProt P40763); test: Inhibition of STAT3 phosphorylation in human Karpas299 cells; type: cell-based; conditions: KARPAS-299
Signal transducer and activator of transcription 3 (Homo sapiens), sequence (P40763 whole entry): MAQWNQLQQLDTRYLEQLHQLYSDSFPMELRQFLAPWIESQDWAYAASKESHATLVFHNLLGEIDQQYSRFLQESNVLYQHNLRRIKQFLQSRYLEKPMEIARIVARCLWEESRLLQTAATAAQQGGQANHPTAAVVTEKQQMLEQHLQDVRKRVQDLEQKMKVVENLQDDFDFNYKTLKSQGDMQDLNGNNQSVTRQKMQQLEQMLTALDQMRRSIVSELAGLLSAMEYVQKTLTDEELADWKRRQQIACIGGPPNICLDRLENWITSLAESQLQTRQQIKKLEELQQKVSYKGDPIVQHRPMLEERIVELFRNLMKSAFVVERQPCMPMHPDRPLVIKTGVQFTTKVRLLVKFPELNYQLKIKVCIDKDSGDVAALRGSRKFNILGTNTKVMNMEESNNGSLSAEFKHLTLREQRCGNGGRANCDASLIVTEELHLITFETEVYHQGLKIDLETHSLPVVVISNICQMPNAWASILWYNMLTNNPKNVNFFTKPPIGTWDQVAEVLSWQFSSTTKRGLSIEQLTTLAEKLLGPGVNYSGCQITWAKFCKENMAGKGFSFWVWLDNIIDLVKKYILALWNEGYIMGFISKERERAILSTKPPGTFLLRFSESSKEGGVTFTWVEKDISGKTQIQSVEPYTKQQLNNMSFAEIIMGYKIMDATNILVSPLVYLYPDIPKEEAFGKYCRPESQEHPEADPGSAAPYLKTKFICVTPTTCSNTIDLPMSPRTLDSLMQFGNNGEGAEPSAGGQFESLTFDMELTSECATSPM
Method in brief: (§1)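 Ba/F3 NPM-ALK, Karpas-299 or SU-DHL-1 cells treated for 4 h with DMSO or increasing concentrations. STAT3 and STAT5 phosphorylation read by Western blot of lysates.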

[3] = molecular target: T1, Signal transducer and activator of transcription 5A (Mus musculus) (UniProt P42230); test: Inhibition of STAT5 phosphorylation in mouse Ba/F3 NPM-ALK cells; type: cell-based; method in brief: as §1
T1 sequence (whole entry): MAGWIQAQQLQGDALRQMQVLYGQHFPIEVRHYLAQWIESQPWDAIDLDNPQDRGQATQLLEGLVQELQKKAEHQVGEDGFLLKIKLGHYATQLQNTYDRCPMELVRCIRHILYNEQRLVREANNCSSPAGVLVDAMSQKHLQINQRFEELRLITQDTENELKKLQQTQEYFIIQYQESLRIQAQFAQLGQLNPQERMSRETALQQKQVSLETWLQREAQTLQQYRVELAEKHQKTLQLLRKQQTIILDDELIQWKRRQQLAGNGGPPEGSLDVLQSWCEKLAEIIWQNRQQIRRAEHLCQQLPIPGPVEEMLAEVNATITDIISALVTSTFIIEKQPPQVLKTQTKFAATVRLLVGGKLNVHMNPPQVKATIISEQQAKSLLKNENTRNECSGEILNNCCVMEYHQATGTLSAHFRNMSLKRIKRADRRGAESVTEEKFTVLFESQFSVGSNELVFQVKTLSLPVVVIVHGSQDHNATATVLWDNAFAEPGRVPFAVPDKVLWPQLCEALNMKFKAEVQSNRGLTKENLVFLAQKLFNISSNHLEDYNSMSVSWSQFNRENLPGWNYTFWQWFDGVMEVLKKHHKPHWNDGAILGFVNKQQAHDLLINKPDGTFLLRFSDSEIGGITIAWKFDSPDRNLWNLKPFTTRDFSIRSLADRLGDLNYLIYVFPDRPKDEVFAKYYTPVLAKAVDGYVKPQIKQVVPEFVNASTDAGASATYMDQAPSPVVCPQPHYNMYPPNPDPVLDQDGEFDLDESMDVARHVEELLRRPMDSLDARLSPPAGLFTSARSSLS

[4] = molecular target: Signal transducer and activator of transcription 3 (Homo sapiens) (UniProt P40763); test: Inhibition of STAT3 in human Karpas299 cells at 50 nM; type: cell-based; conditions: KARPAS-299, TDE = time-dependent effect
Method in brief: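 Ba/F3 NPM-ALK or Karpas-299 cells held at 50 nM for times from 15 min onward. Phospho-NPM-ALK and phospho-STAT3 read by Western blot.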

KARPAS-299 [5] = test: Inhibition of PI3K/Akt signaling in human Karpas299 cells assessed as Akt phosphorylation; type: cell-based
Method in brief: (§2)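 Karpas-299 cells treated for 4 h with increasing concentrations or DMSO. Phospho-ERK and phospho-Akt read by Western blot.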

[6] = molecular target: Nucleophosmin (Mus musculus) (UniProt Q61937); test: Inhibition of NPM-ALK autophosphorylation in mouse Ba/F3 NPM-ALK cells after 4 hrs; type: cell-based
Nucleophosmin (Mus musculus), sequence (Q61937 whole entry): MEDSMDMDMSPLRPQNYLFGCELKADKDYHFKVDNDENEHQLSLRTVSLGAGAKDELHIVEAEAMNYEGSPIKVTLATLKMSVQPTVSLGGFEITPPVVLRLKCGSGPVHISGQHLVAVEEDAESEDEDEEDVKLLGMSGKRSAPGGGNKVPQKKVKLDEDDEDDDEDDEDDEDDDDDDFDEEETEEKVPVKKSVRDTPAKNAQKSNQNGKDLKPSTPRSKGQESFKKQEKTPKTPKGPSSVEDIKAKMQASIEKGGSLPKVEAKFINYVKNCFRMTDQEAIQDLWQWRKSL
Method in brief: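 Ba/F3 NPM-ALK cells exposed to a range of concentrations for 4 h. NPM-ALK autophosphorylation read by Western blot. IC50 from quantified band intensities.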

SU-DHL-1 = test: Antiproliferative activity against human SUDHL1 cells assessed as luciferase expression after 72 hrs; type: functional, cell-based; conditions: SU-DHL-1, 72 h
Method in brief: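 Luciferase-expressing Karpas-299 or SU-DHL-1 cells, 25,000 per well, exposed to serial dilutions or DMSO for 72 h. Bright-Glo luminescence normalized to DMSO wells as percent survival. IC50 from curve fit.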

BaF3 = test: Induction of apoptosis in mouse parental Ba/F3 cells at 50 nM after 48 hrs by annexin V assay; type: functional, cell-based
Method in brief: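 Parental Ba/F3 (with IL-3), Ba/F3 NPM-ALK or SU-DHL-1 cells treated with 50 nM or DMSO for 48 h. Annexin V/7-AAD staining read by flow cytometry; percent Annexin V-positive cells counted.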

KARPAS-299 [7] = test: Inhibition of RAS/RAF/MAPK signaling in human Karpas299 cells assessed as ERK phosphorylation; type: cell-based; method in brief: as §2
Mus musculus = test: Toxicity in human Karpas299 cells xenografted in SCID beige mouse at 10 mg/kg, po; type: organism-based, KARPAS-299; parameters: dose 10 mg/kg, route oral; conditions: in vivo
Method in brief: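 Female Fox Chase SCID_Beige mice bearing i.v. Karpas-299 cells received 10 mg/kg orally once daily from 72 h after injection. Watched for signs of compound- or disease-related toxicity.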

KARPAS-299 [8] = test: Antilymphomal activity against human Karpas299 cells xenografted in SCIDbeige mouse assessed as reduction in CD30 expression in lymph nodes after 3.5 weeks of […] at 10 mg/kg for 3 days; type: functional, organism-based; parameters: dose 10 mg/kg
Method in brief: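 Female Fox Chase SCID_Beige mice given Karpas-299 cells i.v. and left 3.5 weeks until lymphomas were palpable. Then dosed at 10 mg/kg or vehicle for 3 days. Killed 4 h after the third dose. Excised lymph node sections scored for CD30 by immunohistochemistry.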

KARPAS-299 [9] = test: Cell cycle arrest in human Karpas299 cells by accumulation in G1 phase at 25 nM after 72 hrs; type: functional
Method in brief: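 Karpas-299 cells exposed to 25 nM or DMSO for 24, 48 and 72 h, then fixed, stained with propidium iodide and analyzed for cell cycle distribution by flow cytometry. Three separate experiments.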

[10] = molecular target: Signal transducer and activator of transcription 3 (Mus musculus) (UniProt P42227); test: Inhibition of STAT3 phosphorylation in mouse Ba/F3 NPM-ALK cells; type: cell-based; method in brief: as §1
Signal transducer and activator of transcription 3 (Mus musculus), sequence (P42227 whole entry): as the sequence (P40763 whole entry) above, with E760D counted along it

[11] = molecular target: T2, Signal transducer and activator of transcription 5A (Homo sapiens) (UniProt P42229); test: Inhibition of STAT5 phosphorylation in human SUDHL1 cells; type: cell-based; method in brief: as §1
T2 sequence (whole entry): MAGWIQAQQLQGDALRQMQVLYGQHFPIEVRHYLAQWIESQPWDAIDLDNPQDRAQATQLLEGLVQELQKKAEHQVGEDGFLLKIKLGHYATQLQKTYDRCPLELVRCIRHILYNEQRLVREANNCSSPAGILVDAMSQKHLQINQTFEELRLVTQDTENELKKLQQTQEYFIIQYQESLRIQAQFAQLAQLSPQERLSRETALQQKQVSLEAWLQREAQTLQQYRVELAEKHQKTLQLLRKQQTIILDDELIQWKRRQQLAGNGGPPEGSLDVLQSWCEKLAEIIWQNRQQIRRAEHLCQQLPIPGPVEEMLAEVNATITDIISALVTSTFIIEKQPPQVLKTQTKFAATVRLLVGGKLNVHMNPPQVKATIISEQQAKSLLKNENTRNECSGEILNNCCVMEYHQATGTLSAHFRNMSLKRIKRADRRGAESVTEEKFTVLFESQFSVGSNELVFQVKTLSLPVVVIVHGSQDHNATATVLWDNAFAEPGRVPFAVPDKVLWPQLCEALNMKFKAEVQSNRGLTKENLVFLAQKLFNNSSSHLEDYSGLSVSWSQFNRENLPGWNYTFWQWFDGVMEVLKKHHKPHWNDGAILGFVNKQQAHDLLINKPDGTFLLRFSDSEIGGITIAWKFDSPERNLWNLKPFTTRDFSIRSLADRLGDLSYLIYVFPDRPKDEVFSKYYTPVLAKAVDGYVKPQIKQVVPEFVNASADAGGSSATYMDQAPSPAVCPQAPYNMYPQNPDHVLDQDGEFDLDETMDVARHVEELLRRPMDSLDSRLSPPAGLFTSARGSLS

[12] = Elimination half life in human Karpas299 cells xenografted SCID beige mouse at 20 mg/kg, po; type: ADME, organism-based, KARPAS-299; parameters: dose 20 mg/kg, route oral; conditions: in vivo
Method in brief: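 Mice given a single oral dose of 20 mg/kg as a solution in 10% 1-methyl-2-pyrrolidinone/90% PEG 300. Plasma levels measured to give Cmax, bioavailability and elimination half-life.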

[13] = molecular target: Nucleophosmin (Mus musculus) (UniProt Q61937); test: Inhibition of NPM-ALK in mouse Ba/F3 NPM-ALK cells at 50 nM; type: cell-based; conditions: TDE = time-dependent effect
KARPAS-299 [14] = test: Antilymphomal activity against human Karpas299 cells xenografted in SCID beige mouse assessed as reduction in downstream target STAT3 phosphorylation after 3.5 weeks of […] at 10 mg/kg for 3 days; type: functional, organism-based; parameters: dose 10 mg/kg
Method in brief: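 Female Fox Chase SCID_Beige mice given 1 × 10⁶ Karpas-299 cells by tail vein. Treatment began at 3.5 weeks, once palpable lymphomas had formed. Drug at 10 mg/kg or vehicle for 3 days, 3 mice per arm. Killed 4 h after the third dose. Excised lymph nodes immunoblotted for NPM-ALK and Stat3 phosphorylation.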

Activity [2]: Dose-dependent effect
Activity [3]: Dose-dependent effect
Activity [4]: tde
Activity [6]: Dose-dependent effect
IC50 (SU-DHL-1): 2 nM
Activity [10]: Dose-dependent effect
Activity [11]: Dose-dependent effect
half-life [12]: 12 h
Activity [13]: tde
Structure (SMILES): COc1cc(N2CCC(N3CCN(C)CC3)CC2)ccc1Nc1ncc(Cl)c(Nc2ccccc2S(=O)(=O)C(C)C)n1 [TAE-684]
IC50 [1]: 3 nM
Activity (KARPAS-299 [5]): Dose-dependent effect
Activity (BaF3): inactive
Activity (KARPAS-299 [7]): Dose-dependent effect
Activity (Mus musculus): Non-toxic
Activity (KARPAS-299 [8]): Active
Activity (KARPAS-299 [9]): 72%
Activity (KARPAS-299 [14]): Active
